Laboratory results: ChEMBL document CHEMBL4834456, “Discovery of 3,4-dihydrobenzo[f][1,4]oxazepin-5(2H)-one derivatives as a new class of ROCK inhibitors for the treatment of glaucoma” (Bioorg Med Chem Lett, 2021)
Calls of active or inactive are those of the source. No cut-off for these calls is given here.

Experiments:
[1] = target: T1, Rho-associated protein kinase 2 (Homo sapiens, UniProt O75116); assay: Inhibition of wild type partial length human ROCK1 (M1 to T431 residues) expressed in Mammalian expression system by Euro-fins kinase profiler assay
In short: (§1)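 IC50 values from the Eurofins Kinase Profiler service; averages of two independent experiments, mean ± SD.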
Target sequence in this assay (O75116 whole entry, the tested form may be a part): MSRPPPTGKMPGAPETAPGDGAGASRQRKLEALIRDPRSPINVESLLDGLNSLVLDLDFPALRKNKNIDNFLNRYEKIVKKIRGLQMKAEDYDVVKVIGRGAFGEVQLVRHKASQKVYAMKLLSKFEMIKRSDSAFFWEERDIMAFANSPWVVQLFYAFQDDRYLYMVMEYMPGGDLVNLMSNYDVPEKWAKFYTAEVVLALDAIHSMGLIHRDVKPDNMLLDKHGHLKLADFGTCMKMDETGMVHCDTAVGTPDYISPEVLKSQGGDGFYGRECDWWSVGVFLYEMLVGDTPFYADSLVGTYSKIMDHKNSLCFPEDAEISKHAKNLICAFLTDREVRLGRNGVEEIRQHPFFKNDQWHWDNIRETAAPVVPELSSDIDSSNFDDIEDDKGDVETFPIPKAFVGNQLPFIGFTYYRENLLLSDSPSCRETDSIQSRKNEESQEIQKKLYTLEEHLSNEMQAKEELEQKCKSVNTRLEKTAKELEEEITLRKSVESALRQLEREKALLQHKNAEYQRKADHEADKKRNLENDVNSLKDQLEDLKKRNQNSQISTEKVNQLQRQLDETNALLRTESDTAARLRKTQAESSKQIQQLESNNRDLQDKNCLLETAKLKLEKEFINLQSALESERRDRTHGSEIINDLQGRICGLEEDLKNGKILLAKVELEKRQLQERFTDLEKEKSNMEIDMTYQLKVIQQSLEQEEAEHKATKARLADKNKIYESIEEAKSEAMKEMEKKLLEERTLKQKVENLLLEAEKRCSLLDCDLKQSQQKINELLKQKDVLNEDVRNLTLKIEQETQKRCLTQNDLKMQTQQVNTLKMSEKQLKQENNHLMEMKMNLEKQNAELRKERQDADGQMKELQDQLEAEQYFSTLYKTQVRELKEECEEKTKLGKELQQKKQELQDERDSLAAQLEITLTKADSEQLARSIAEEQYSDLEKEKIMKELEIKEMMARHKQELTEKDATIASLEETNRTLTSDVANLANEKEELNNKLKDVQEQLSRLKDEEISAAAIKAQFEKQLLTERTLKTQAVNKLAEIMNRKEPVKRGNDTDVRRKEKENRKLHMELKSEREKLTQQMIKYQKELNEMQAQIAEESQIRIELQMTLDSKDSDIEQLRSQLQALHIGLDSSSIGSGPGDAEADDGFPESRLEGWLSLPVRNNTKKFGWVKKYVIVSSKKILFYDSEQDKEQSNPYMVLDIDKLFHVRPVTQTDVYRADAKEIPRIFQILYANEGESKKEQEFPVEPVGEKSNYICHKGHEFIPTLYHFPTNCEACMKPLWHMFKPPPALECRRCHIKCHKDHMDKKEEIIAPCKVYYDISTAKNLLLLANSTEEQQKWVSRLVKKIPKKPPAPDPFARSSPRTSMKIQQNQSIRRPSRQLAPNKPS

[2] = target: T2, Rho-associated protein kinase 1 (Homo sapiens, UniProt Q13464); assay: Inhibition of wild type partial length human ROCK1 (M1 to R415 residues) expressed in mammalian expression system by Euro-fins kinase profiler assay; in short: as §1
Target sequence in this assay (Q13464 whole entry, the tested form may be a part): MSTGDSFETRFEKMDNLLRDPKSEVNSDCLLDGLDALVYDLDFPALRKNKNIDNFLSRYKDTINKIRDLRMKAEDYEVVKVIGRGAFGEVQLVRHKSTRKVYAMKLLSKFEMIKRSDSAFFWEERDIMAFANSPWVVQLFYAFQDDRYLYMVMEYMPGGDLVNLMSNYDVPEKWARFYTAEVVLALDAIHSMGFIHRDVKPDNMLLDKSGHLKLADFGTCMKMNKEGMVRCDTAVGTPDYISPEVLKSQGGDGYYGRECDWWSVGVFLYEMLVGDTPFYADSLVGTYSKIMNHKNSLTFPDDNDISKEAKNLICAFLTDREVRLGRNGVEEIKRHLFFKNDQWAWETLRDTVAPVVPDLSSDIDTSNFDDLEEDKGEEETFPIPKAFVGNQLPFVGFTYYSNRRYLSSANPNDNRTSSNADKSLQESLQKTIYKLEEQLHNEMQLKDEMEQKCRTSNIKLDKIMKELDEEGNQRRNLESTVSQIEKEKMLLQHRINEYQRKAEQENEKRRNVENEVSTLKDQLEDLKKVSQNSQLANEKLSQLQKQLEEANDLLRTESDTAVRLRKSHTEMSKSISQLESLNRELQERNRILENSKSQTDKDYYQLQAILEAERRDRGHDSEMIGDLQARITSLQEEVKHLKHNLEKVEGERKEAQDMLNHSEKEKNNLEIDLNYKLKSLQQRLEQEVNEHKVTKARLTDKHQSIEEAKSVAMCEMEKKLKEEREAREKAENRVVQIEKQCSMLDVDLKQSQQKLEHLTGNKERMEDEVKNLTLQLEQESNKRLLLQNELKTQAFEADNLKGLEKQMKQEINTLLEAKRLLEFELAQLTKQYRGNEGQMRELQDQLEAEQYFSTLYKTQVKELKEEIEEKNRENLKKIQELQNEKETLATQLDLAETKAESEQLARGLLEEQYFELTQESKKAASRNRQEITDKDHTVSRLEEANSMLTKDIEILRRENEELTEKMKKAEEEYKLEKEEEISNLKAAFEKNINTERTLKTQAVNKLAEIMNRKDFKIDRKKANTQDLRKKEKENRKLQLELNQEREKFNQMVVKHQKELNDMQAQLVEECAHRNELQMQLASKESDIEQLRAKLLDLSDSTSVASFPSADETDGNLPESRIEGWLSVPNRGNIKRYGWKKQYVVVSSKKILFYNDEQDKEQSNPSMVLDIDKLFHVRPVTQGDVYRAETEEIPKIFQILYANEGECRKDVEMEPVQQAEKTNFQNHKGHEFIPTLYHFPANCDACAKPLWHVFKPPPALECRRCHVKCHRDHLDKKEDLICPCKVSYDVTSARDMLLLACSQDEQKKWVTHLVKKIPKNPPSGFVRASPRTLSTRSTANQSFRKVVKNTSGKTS

[3] = target: T2, Rho-associated protein kinase 1; assay: Inhibition of ROCK1 (unknown origin) at 10 uM
In short: (§2)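 Kinase selectivity panel of 100 representative kinases, each tested at a fixed 10 µM; inhibition rate recorded per kinase. Values are averages of two independent experiments, mean ± SD.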
Target sequence in this assay (Q13464 2-1354 limits assumed): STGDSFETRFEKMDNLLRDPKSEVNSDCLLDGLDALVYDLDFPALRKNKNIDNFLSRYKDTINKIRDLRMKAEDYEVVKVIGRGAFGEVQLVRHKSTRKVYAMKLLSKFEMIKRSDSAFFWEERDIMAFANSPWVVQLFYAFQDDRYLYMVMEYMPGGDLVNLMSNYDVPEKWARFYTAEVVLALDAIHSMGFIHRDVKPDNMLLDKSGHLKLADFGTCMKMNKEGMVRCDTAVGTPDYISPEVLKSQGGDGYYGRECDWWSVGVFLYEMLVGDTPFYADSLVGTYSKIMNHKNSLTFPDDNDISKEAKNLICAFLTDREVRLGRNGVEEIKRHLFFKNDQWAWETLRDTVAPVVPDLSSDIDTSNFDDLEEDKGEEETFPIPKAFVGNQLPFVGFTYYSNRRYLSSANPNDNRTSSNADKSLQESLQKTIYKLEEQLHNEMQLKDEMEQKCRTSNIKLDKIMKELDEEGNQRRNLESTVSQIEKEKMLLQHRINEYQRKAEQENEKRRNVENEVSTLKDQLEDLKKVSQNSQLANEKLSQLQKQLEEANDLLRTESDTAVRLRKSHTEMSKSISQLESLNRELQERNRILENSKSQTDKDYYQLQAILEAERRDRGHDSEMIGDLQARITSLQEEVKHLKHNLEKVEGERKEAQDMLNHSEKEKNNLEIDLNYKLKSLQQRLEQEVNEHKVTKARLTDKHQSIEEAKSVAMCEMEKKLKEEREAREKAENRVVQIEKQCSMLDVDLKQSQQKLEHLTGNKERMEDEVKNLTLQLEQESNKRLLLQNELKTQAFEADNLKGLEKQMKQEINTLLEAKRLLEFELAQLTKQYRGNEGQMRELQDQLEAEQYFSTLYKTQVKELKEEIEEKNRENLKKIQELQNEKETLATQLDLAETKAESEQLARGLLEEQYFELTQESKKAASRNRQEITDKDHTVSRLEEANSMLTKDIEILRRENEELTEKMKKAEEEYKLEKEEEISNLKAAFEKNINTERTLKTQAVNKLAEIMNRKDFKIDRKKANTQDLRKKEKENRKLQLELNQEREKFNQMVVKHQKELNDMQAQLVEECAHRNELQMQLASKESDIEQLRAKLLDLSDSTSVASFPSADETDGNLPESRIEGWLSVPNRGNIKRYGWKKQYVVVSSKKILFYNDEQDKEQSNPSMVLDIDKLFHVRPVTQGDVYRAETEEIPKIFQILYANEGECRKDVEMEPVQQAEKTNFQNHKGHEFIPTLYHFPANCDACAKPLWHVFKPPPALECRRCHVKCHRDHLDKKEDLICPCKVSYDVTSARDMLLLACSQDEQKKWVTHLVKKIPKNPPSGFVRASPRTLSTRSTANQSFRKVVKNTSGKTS

[4] = target: T1, Rho-associated protein kinase 2; assay: Inhibition of ROCK2 (unknown origin) at 10 uM; in short: as §2
Target sequence in this assay (O75116 whole entry, looked up, the tested form may be a part): as the sequence (O75116 whole entry, the tested form may be a part) above

Oryctolagus cuniculus = assay: Antiglaucoma activity in topically treated NZW rabbits assessed as reduction of intra ocular pressure measured after 1 hr relative to control; format: functional; parameters: scale not given: the % may be the effect or the level left
In short: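 Ocular normotensive NZW rabbits received 0.3% eye drops topically in one eye and vehicle in the contralateral eye. IOP was followed over several hours after instillation and expressed as reduction from baseline, with the 1 h reading compared against vehicle.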

[5] = Toxicity in topically treated NZW rabbit assessed as hyperaemia measured after 3 hrs; parameters: species or system Oryctolagus cuniculus; details: in vivo, topical_or_ocular
SH-SY5Y [6] = assay: Effect on MYPT1 expression in human SH-SY5Y cells at 0.1 to 1 uM measured after 12 hrs by western blot assay; format: functional, cell-based; details: dose 0.1-1 µM
In short: (§3)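 SH-SY5Y cells exposed to compound at 0.1, 0.3 and 1 µM for 12 h. Phospho-MYPT1 assessed by western blot, with immunoblots quantified. Significance versus untreated control by t test.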

[7] = target: LIM domain kinase 2 (Homo sapiens) (UniProt P53671); assay: Inhibition of LIMK2 (unknown origin) at 10 uM; in short: as §2
LIM domain kinase 2 (Homo sapiens), sequence (P53671 whole entry, looked up, the tested form may be a part): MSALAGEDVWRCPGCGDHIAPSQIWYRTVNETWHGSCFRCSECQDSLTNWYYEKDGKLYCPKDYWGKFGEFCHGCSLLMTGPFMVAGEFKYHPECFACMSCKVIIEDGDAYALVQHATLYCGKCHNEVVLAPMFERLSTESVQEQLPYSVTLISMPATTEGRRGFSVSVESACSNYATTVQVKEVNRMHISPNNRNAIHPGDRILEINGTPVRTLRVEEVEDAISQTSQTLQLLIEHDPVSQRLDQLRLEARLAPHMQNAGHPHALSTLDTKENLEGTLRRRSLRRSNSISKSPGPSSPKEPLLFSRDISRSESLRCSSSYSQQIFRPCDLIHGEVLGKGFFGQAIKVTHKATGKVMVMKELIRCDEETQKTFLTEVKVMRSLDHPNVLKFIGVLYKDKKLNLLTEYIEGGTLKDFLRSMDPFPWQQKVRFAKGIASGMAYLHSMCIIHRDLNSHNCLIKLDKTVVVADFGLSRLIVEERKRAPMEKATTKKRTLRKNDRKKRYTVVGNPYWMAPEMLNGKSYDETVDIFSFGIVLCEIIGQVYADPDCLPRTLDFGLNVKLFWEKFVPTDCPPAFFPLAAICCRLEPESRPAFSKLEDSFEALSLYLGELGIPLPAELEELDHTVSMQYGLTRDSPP

SH-SY5Y [8] = assay: Inhibition of human ROCK in human SH-SY5Y cells assessed as inhibition of phosphorylation of MYPT1 at 0.1 to 1 uM measured after 12 hrs by western blot assay; format: cell-based; details: dose 0.1-1 µM; in short: as §3

Row | Compound | IC50 [1] | IC50 [2] | other results
1 | COc1cccc(CN2COc3cc(-c4ccc5[nH]ncc5c4)ccc3C2=O)c1 | 434 nM | 1460 nM | 
2 | COc1cccc(CN2CCOc3cc(-c4cnc5[nH]ccc5c4)ccc3C2=O)c1 | 5530 nM | > 10000 nM | 
3 | COc1cccc(CN2CCOc3cc(-c4ccc5[nH]ncc5c4)ccc3C2=O)c1 | 182 nM | 1080 nM | 
4 | COc1cccc(CN2CCOc3cc(-c4ccc5c(c4)OCO5)ccc3C2=O)c1 | > 10000 nM | > 10000 nM | 
5 | COc1cccc(CN2CCOc3cc(-c4ccc(N)nc4)ccc3C2=O)c1 | > 10000 nM | > 10000 nM | 
6 | COC(=O)c1cccc(CN2CCOc3cc(-c4ccncc4)ccc3C2=O)c1 | 9 nM | 208 nM | 
7 | COc1cccc(CN2CCCc3cc(-c4ccc5[nH]ncc5c4)ccc3C2=O)c1 | 2110 nM | > 10000 nM | 
8 | COc1cc(CN2CCOc3cc(-c4ccncc4)ccc3C2=O)cc(OC)c1 | 217 nM | 4490 nM | 
9 | COc1cccc(CN2CCOc3ccc(-c4ccncc4)cc3C2=O)c1 | 761 nM | > 10000 nM | 
10 | COc1cccc(CN2CC(C)(C)Oc3cc(-c4ccc5[nH]ncc5c4)ccc3C2=O)c1 | 749 nM | 6010 nM | 
11 | COc1cccc(CN2CCOc3cc(-c4ccncc4)ccc3C2=O)c1 | 3 nM | 93 nM | inhibition [3]: Active; inhibition [4]: Active; Activity (Oryctolagus cuniculus): 34.3%; Activity [5]: Non-Toxic; Activity (SH-SY5Y [6]): inactive; inhibition [7]: Active; inhibition (SH-SY5Y [8]): Active
12 | N#Cc1cccc(CN2CCOc3cc(-c4ccncc4)ccc3C2=O)c1 | 50 nM | 3100 nM | 
13 | COc1cccc(CN2CCOc3cc(-c4ccnc5[nH]ccc45)ccc3C2=O)c1 | 15 nM | 103 nM | 
14 | COc1cccc(CN2CCOc3cc(-c4ccnc(N)c4)ccc3C2=O)c1 | 15 nM | 1140 nM | 
15 | O=C1c2ccc(-c3ccncc3)cc2OCCN1Cc1cccc(C(F)(F)F)c1 | 133 nM | 1960 nM | 
16 | O=C1c2ccc(-c3ccncc3)cc2OCCN1Cc1cccc(OC(F)(F)F)c1 | 495 nM | 9240 nM | 
17 | COc1cccc(CN2CCOc3cc(-c4cncnc4)ccc3C2=O)c1 | > 10000 nM | > 10000 nM | 
18 | O=Cc1cccc(CN2CCOc3cc(-c4ccncc4)ccc3C2=O)c1 | 29 nM | 668 nM | 
